High-throughput results (PubChem BioAssay)
In the library only some 2.3% were active in any assay of this set; here they are far more common.
TRPC6 activator = mouse TRPC6 channel activators, primary screen, cell-based, HEK293, membrane potential dye. HEK293-TRPC6 membrane potential dye fluorescence; hits give high values. B-score at 10 µM. 0.13% of 310,000 active. AID 2550, 2010;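 active = B-score of the integrated fluorescence ratio above library mean plus 3 SD, and starting fluorescence ratio within library mean plus 5 SD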;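 note: higher score means more depolarization so channel activation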
Target sequence (Q61143 whole entry, looked up): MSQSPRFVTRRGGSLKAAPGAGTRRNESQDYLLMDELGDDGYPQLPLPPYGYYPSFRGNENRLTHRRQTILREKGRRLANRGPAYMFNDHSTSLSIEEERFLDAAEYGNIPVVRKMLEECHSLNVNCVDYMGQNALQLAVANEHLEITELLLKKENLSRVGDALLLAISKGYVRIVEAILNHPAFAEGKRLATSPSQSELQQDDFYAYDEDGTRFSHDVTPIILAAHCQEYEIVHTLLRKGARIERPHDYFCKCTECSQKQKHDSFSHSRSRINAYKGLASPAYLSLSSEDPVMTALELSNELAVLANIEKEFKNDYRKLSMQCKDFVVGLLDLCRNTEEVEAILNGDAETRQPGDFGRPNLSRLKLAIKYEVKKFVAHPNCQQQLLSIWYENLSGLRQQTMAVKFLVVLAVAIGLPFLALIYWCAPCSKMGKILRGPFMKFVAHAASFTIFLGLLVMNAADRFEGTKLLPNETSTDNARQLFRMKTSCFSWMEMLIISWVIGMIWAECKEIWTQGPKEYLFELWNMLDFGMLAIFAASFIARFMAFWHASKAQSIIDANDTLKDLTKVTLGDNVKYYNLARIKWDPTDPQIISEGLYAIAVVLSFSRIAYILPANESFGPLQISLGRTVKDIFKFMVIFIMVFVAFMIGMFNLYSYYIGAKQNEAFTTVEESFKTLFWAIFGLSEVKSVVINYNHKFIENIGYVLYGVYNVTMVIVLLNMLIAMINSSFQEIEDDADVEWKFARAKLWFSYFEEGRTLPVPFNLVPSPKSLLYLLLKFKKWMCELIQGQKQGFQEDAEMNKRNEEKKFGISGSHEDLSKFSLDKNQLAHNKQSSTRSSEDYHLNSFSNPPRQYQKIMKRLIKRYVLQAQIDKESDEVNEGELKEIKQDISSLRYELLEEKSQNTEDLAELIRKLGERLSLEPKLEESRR
TRPC4 PAM = positive allosteric modulators of TRPC4, primary screen, cell-based, mouse TRPC4beta, HEK293 mu-opioid, Fluo-4 calcium | DAMGO EC20, Fluo-4 Ca2+ flux; hits give high values | B-score at 10 µM | 0.42% of 310,000 active | AID 2227, 2009;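 active = B-score of calcium response area above 5 SD of library B-scores, with initial fluorescence ratio within 5 SD of library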
TRPC4 inh = inhibitors of mouse TRPC4 channel, primary screen, Fluo4 calcium, HEK293 TRPC4beta/mu-opioid cells; Short transient receptor potential channel 4 (Mus musculus), Q9QUQ5; DAMGO-evoked Fluo4 calcium flux; hits give low values; B-score at 10 µM; 0.39% of 300,000 active;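 active = B-score over 3 SD under the library average, no early fluorescence shift, positive overall ratio signal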
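Material: HEK293 cells with stable TRPC4beta plus mu-opioid receptor expression; probe or stimulus: DAMGO in two steps, submaximal then maximal; technique: Fluo4 calcium fluorescence by kinetic imaging, 5 s 1 Hz baseline; measure: integrated fluorescence ratio relative to baseline, converted to per-well B score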
TRPC4 agonist = activators of mouse TRPC4 channel, primary screen, Fluo4 calcium, HEK293 TRPC4beta/mu-opioid cells; Fluo4 calcium fluorescence; hits give high values; 0.49% of 310,000 active; B-score at 10 µM; AID 2237, 2010;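 active = B-score above 5 SD of library B-scores, and initial fluorescence ratio not above library mean plus 5 SD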;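 note: positive B-score marks a calcium rise read as TRPC4 activation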
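Technique: kinetic Fluo4 calcium fluorescence; Test system: TRPC4beta and mu-opioid receptor HEK293 stable cells; Measure: B-scored integrated calcium fluorescence ratio; Benchmarks: low control buffer alone, high control maximal DAMGO; Schedule: 45 min room-temperature Fluo4 loading, 110 s read.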
TRPC6 inh = mouse TRPC6 channel inhibitors, primary screen, cell-based, HEK293, membrane potential dye. Short transient receptor potential channel 6 (Mus musculus), Q61143. ACh-evoked depolarization; hits give low values. B-score at 10 µM. 1.1% of 310,000 active. AID 2553, 2010;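 active = B-score under library mean minus 3 SD, initial fluorescence not abnormally high, positive integrated signal ratio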;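 note: B-score derived from integrated fluorescence ratio over the kinetic read; more negative B-score means stronger inhibition of depolarization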
TRPC4 sel inh 2 = second check of whether TRPC6 inhibitors also affect mouse TRPC4; 42% of 920 active; inhibition, % at 10 µM; HEK293 TRPC4/MOR, membrane potential dye fluorescence; channel activated by saturating DAMGO dose; shares compounds with TRPC6 inh;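 active = compounds whose fluorescence signal differed from control wells by over 3 SD, either direction, in both duplicate plates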
TRPC4 spec = mouse TRPC4 modulation by TRPC6 hits, confirmation, selectivity assay for TRPC6 inhibitor project, cell-based, HEK293 TRPC4/mu-opioid, membrane potential dye | shares compounds with TRPC6 inh | membrane potential fluorescence | activity change, negative = inhibition, % at 10 µM | 61% of 920 active;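 active = rise or fall in signal beyond 3 SD of buffer-only wells in both replicate plates, either sign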;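 note: integrated kinetic ratio of fluorescence range over baseline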
HEK293 MPD ctr 2-1 = nonspecific membrane potential effects, parental HEK293, confirmation, counter-screen for TRPC6 inhibitor project, cell-based, second counter screen. shares compounds with TRPC6 inh. parental HEK293 membrane potential dye fluorescence; maximal acetylcholine challenge after compound addition. signal change vs control, % at 10 µM. 31% of 920 active. AID 2779, 2010;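 active = membrane potential signal moving either way by over 3 SD of the maximum-effect control, in both duplicate plates, meaning non-specific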
HEK293 MPD ctr-1 = membrane potential modulation in parental HEK293, confirmation, counter-screen for TRPC6 inhibitor project, cell-based. membrane potential signal change, % at 10 µM. shares compounds with TRPC6 inh. parental HEK293 membrane potential dye fluorescence. 60% of 920 active;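 active = membrane potential signal shifting up or down by more than 3 SD of buffer-only wells, on both duplicate plates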
HEK293 MPD ctr-2 = parental HEK293 membrane potential modulation, confirmation, counter-screen for TRPC6 modulator project, cell-based; shares compounds with TRPC6 inh; membrane potential dye fluorescence; membrane potential signal change, % at 10 µM; 51% of 2,400 active; AID 488924, 2010;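 active = membrane potential signal moves up or down beyond 5 SD from buffer-only wells, on both duplicate plates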
HEK293 MPD ctr 2-2 = second check of TRPC6 modulator effects in parental HEK293 cells; inhibition, % at 10 µM; shares compounds with TRPC6 inh; 14% of 2,400 active; membrane potential dye fluorescence; after compound, maximal acetylcholine stimulation;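 active = membrane potential signal drops by more than 5 SD from the mean control signal, in both duplicate plates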
TRPC4 ctr mod = TRPC4 modulation by TRPC6 hit compounds, confirmation, selectivity assay for TRPC6 modulator project, cell-based, HEK293 TRPC4/mu-opioid, membrane potential dye, mouse; shares compounds with TRPC6 inh; membrane potential fluorescence; percent change from control (negative = decrease, positive = increase), % at 10 µM; 69% of 2,400 active; AID 488927, 2010;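 active = membrane potential signal moved up or down beyond 5 SD of buffer control wells, in both duplicate plates, actives on both sides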
TRPC4 ctr inh 2 = second check of whether TRPC6 modulators also affect mouse TRPC4. shares compounds with TRPC6 inh. HEK293 TRPC4/mu-opioid, membrane potential dye fluorescence; stimulated with maximal-effect DAMGO. inhibition, % at 10 µM. 55% of 2,400 active;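 active = drop in membrane potential signal beyond 5 SD of the control wells in both duplicate plates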;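 note: TRPC4 counter screen for TRPC6 hits run under conditions tuned for TRPC6 not TRPC4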
TRPC6 inh conf = mouse TRPC6 channel inhibitors, confirmation, HEK293 cells, membrane potential dye, duplicate; shares compounds with TRPC6 inh; ACh-evoked depolarization; inhibition, % at 10 µM; 43% of 3,300 active;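 active = fluorescence ratio falls more than 5 SD below the full-stimulation control mean, in both duplicate runs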;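 note: integrated fluorescence ratio of peak minus minimum over baseline after agonist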
TRPC6 act confirm = mouse TRPC6 channel activators, confirmation, HEK293 cells, membrane potential dye, duplicate; shares compounds with TRPC6 inh; AID 488961, 2010; HEK293-TRPC6 membrane potential dye fluorescence, FDSS; 11% of 2,800 active; activation, % at 10 µM;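 active = ratio signal rise beyond 5 SD above unstimulated control wells' mean, seen in both duplicate runs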
A number is an active result; . = inactive; / = no result given; + = active, no number.

SMILES	TRPC6 activator	TRPC4 PAM	TRPC4 inh	TRPC4 agonist	TRPC6 inh	TRPC4 sel inh 2	TRPC4 spec	HEK293 MPD ctr 2-1	HEK293 MPD ctr-1	HEK293 MPD ctr-2	HEK293 MPD ctr 2-2	TRPC4 ctr mod	TRPC4 ctr inh 2	TRPC6 inh conf	TRPC6 act confirm
COc1ccc(C(C(=O)NC2CCCC2)N(CC2CCCO2)C(=O)Cn2nnc(-c3ccc(C)o3)n2)cc1 (stereo not drawn)	.	.	.	.	-6.2	/	/	/	/	.	.	.	.	.	.
Clc1ccccc1OCCCCN1CCCC1	.	.	/	.	.	/	/	/	/	/	/	/	/	/	/
CC1=Nc2ccc(C)c3nc(C)cc(c23)N1c1ccc(C)cc1	.	.	.	.	-13.3	/	/	/	/	-157.0%	88.5%	-33.0%	82.5%	87.0%	.
NCCOc1ccc(C23CC4CC(CC(C4)C2)C3)cc1	.	.	.	.	.	/	/	/	/	/	/	/	/	/	/
Cc1ccc2nc(C)c3c(c2c1)SCC3	.	.	.	.	-5.2	/	/	/	/	-170%	.	-36%	38%	.	.
COc1ccc(-c2nnc3sc(-c4ccccn4)nn23)cc1	.	.	.	.	.	/	/	/	/	/	/	/	/	/	/
C/C(CCc1oc2ccc(Cl)cc2c1-c1ccc(C)o1)=N\O	.	.	.	.	.	/	/	/	/	/	/	/	/	/	/
CC1CCCCC1NC(=O)CCNS(=O)(=O)c1ccc2c(c1)CCC(=O)N2 (stereo not drawn)	.	.	.	.	.	/	/	/	/	/	/	/	/	/	/
COc1ccc(N(C(=O)c2cnccn2)C(C(=O)NC2CCCCC2)c2cc(OC)c(OC)c(OC)c2)cc1 (stereo not drawn)	.	.	.	.	.	/	/	/	/	/	/	/	/	/	/
CCOC(=O)c1cnc2ccc(OCC)cc2c1NCCCN1CCOCC1	.	.	.	.	-6.1	/	/	/	/	.	80%	21%	34%	42%	.
C=CCn1c2ccccc2c2nnc(SCCN3CCCCC3)nc21	.	.	.	.	-8.6	73%	-14%	.	-154%	/	/	/	/	.	.
Cc1ccc(N2CC(=O)N(CC(=O)O)C2=O)cc1	.	.	.	.	.	/	/	/	/	/	/	/	/	/	/
C/C(=N/OC(=O)c1c(-c2c(Cl)cccc2Cl)noc1C)c1cnccn1	.	.	.	.	-8.1	.	.	27%	.	/	/	/	/	69%	.
Brc1ccc(N/N=C(/N=Nc2nn[nH]n2)c2ccccc2)cc1	.	.	-6	.	-11	/	/	/	/	-256%	.	-44%	91%	65%	.
CCN(CC)CCn1c(NCc2nc3ccccc3n2Cc2ccccc2)nc2ccccc21	.	.	.	.	-7.1	36%	18%	276%	8.3%	/	/	/	/	53%	.
CCN1C(=O)[C@H]2[C@@H](c3ccc(-c4cccc(Cl)c4)c(OC)c3)N[C@@](C)(C(=O)OC)[C@H]2C1=O	.	.	.	.	.	/	/	/	/	/	/	/	/	/	/
O=C(C1COc2ccccc2O1)N1CCN(c2nc3ccccc3s2)CC1 (stereo not drawn)	.	.	.	.	.	/	/	/	/	/	/	/	/	/	/
C=COCCNC(=S)N1CCOCCOCCN(C(=S)NCCOC=C)CCOCC1	.	.	.	.	-4.99	/	/	/	/	.	.	.	39.5%	.	.
Cc1ccc(NC(=O)CSCC(=O)Nc2ccc(N3CCOCC3)c(Cl)c2)cc1	.	.	.	.	-5.7	/	/	/	/	.	.	.	.	.	.
COc1ccc(N2CCN(C(=O)c3sc4ncn(CC(=O)N5CCCCC5C)c(=O)c4c3C)CC2)cc1 (stereo not drawn)	.	.	.	.	.	/	/	/	/	/	/	/	/	/	/
CSc1nc(SCC(=O)NCC2CCCO2)c2c3c(sc2n1)CN(C)CC3 (stereo not drawn)	.	.	.	.	-5	/	/	/	/	-134%	.	-28%	.	.	.
CSc1nc(-c2ccc(Cl)cc2Cl)[nH]c(=O)c1C#N	13	.	.	.	.	/	/	/	/	.	.	12%	.	.	.
COc1ccc(S(=O)(=O)N2CCOC2CNC(=O)C(=O)NCCCN(C)C)cc1C (stereo not drawn)	.	.	.	.	.	/	/	/	/	/	/	/	/	/	/
Cc1cccc(C)c1OCCCCN1CCCCC1	.	.	.	.	.	/	/	/	/	/	/	/	/	/	/
N#Cc1c(NCCN)nc(-c2ccco2)c2c1CCCC2	.	.	.	.	-8.56	/	/	/	/	-258.5%	89.0%	-46.0%	75.0%	76.5%	.
COc1ccc(Nc2cc(C)nc3c(C)cccc23)cc1OC	.	.	.	.	-5	/	/	/	/	-145%	.	-30%	55%	44%	.
CN(C)c1ccc(/C=C/C(=O)c2c(O)c3ccccc3oc2=O)cc1	131	.	.	102	.	/	/	/	/	+	+	492%	144%	/	944%
CC1=CC(=C(C#N)c2nc3ccccc3s2)C=C(C)N1CC1CCCO1 (stereo not drawn)	.	.	.	.	-9.8	/	/	/	/	486%	.	-92%	.	.	.
